Data: ChEMBL document CHEMBL4477235, “Evolution of a Novel, Orally Bioavailable Series of PI3Kδ Inhibitors from an Inhaled Lead for the Treatment of Respiratory Disease” (J Med Chem, 2016)
≈ marks a conversion by molar mass, not a printed value.

How the values were obtained:
[1] = molecular target: Albumin (Homo sapiens, UniProt P02768); assay: Binding affinity to human serum albumin by HPLC analysis; assay type: ADME; settings: read-out: PB (converted)
[2] = organism: Homo sapiens; assay: Selectivity ratio of IC50 for PI3Kbeta (unknown origin) to IC50 for PI3Kdelta (unknown origin)
In short: (§1)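 Ratio of each isoform's HTRF IC50 to the PI3Kδ HTRF IC50. Enzymes were preincubated 15 min with 4-fold compound dilutions in HEPES pH 7.0, MgCl2, DTT buffer. […] PIP2 was 5 µM for δ and 8 µM for α/β/γ. 60 min reaction, then EDTA quench with GRP-1 PH domain/APC/Eu detection. Four-parameter fit.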

[3] = Half life in Sprague-Dawley rat at 1 mg/kg, iv by LC-MS/MS analysis; assay type: ADME, organism-based; settings: in vivo
In short: (§2)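 Male Sprague Dawley rats (n = 2/route), intravenous dose as a solution in DMSO/PEG200/water (5:45:50 v/v/v) at 2 mL/kg. Serial tail-vein blood sampling over 0–7 h. LC–MS/MS quantification of parent. Noncompartmental analysis.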

[4] = Oral bioavailability in Sprague-Dawley rat at 3 mg/kg measured up to 7 hrs by LC-MS/MS analysis; assay type: ADME, organism-based; settings: in vivo; for F: 7 h
In short: (§3)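 Male Sprague Dawley rats, n = 2 per route, were dosed discretely at 3 mg/kg orally or 1 mg/kg intravenously. The dosing solution was DMSO/PEG200/water (5:45:50 v/v/v). Serial tail-vein blood samples were taken over 0–7 h, and parent compound was quantified by LC–MS/MS. Parameters were estimated by noncompartmental analysis.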

[5] = molecular target: Phosphatidylinositol 4,5-bisphosphate 3-kinase catalytic subunit delta isoform (Homo sapiens) (UniProt O00329); assay: Ratio of IC50 for PI3Kdelta in human PBMC to IC50 for PI3Kdelta (unknown origin)
[6] = Clearance in rat liver microsomes at 0.5 uM measured up to 30 mins by LC-MS/MS analysis; assay type: ADME, Microsome; settings: 0.5 h
In short: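 Rat liver microsomes (0.5 mg protein/mL) prewarmed 10 min at 37 °C, started with NADPH regeneration system. Final compound 0.5 μM. Sampled at 0, 3, 6, 12 and 30 min into acetonitrile with internal standard. Peak area ratios by LC–MS/MS fitted to log-linear decline. Clearance scaled by protein concentration, incubation volume and 52.5 mg microsomal protein/g liver.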

[7] = AUC(infinity) in Sprague-Dawley rat at 3 mg/kg, po measured up to 7 hrs by LC-MS/MS analysis; assay type: ADME, organism-based; parameters: dose 3 mg/kg, time infinity, route oral; settings: in vivo
In short: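 Male Sprague Dawley rats (n = 2/route), oral dose in DMSO/PEG200/water (5:45:50 v/v/v) at 6 mL/kg. Serial tail-vein bleeds over 0–7 h. Parent compound quantified by LC–MS/MS. Parameters from noncompartmental analysis.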

[8] = Volume of distribution at steady state in Sprague-Dawley rat at 3 mg/kg, po or 1 mg/kg, iv measured up to 7 hrs by LC-MS/MS analysis; assay type: ADME, organism-based; settings: in vivo, read-out: Vdss; in short: as §3
[9] = organism: Homo sapiens; assay: Selectivity ratio of IC50 for PI3Kalpha (unknown origin) to IC50 for PI3Kdelta (unknown origin); in short: as §1
[10] = Clearance in human liver microsomes at 0.5 uM measured up to 30 mins by LC-MS/MS analysis; assay type: ADME, Microsome; settings: 0.5 h
[11] = Kinetic solubility in phosphate buffered saline at pH 7.4 after 1 hr by chemiluminescent nitrogen detection method; assay type: physicochemical; settings: read-out: Kinetic_solubility
In short: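 The sample was then filtered, and the filtrate was quantified by calibrated flow-injection chemiluminescent nitrogen detection. Standard error was ±30 µM, and the upper limit was 500 µM from the 10 mM stock.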

[12] = molecular target: T1, Phosphatidylinositol 4,5-bisphosphate 3-kinase catalytic subunit delta isoform (Homo sapiens, UniProt O00329)
T1 sequence (O00329 whole entry): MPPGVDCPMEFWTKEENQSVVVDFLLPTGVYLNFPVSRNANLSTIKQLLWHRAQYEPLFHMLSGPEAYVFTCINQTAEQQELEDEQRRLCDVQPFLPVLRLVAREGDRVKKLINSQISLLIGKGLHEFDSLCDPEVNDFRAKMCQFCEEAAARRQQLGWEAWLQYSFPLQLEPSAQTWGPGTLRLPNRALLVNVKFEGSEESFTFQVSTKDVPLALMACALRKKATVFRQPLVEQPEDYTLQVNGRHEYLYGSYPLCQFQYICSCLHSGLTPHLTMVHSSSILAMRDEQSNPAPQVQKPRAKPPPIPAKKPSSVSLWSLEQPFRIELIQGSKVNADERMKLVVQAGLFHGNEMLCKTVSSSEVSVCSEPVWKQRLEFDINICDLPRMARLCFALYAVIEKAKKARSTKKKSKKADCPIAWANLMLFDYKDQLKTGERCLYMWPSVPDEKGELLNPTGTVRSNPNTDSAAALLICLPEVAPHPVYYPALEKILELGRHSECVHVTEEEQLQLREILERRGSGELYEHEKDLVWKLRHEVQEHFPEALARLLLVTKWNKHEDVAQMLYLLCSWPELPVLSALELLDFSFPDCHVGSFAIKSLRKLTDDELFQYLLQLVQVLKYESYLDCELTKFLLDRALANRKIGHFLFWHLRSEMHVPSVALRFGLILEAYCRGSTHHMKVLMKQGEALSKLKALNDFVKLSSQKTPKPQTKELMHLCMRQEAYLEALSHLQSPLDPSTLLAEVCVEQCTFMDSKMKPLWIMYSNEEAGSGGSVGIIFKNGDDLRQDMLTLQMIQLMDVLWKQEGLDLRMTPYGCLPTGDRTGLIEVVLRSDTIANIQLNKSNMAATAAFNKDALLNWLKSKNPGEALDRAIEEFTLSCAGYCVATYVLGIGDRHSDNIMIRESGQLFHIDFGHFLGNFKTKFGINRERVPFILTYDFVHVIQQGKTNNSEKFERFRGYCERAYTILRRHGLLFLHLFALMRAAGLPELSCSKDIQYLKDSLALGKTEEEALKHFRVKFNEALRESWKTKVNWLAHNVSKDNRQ

[13] = organism: Homo sapiens; assay: Selectivity ratio of IC50 for PI3Kgamma (unknown origin) to IC50 for PI3Kdelta (unknown origin); in short: as §1
[14] = molecular target: T1, Phosphatidylinositol 4,5-bisphosphate 3-kinase catalytic subunit delta isoform; remark: listed apart in the source
[15] = Clearance in mouse liver microsomes at 0.5 uM measured up to 30 mins by LC-MS/MS analysis; assay type: ADME, Microsome; settings: 0.5 h
[16] = AUC (0 to t) in Sprague-Dawley rat at 3 mg/kg, po measured up to 7 hrs by LC-MS/MS analysis; assay type: ADME, organism-based; parameters: dose 3 mg/kg, time < 7 hr, route oral; settings: in vivo
In short: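 Male Sprague Dawley rats were given a single oral dose of 3 mg/kg in DMSO/PEG200/water (5:45:50 v/v/v) at 6 mL/kg, with n = 2 per route. Blood was sampled serially from the tail vein over 0–7 h. Parent compound was quantified by LC–MS/MS, and parameters were derived by noncompartmental analysis.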

[17] = molecular target: Phosphatidylinositol 4,5-bisphosphate 3-kinase catalytic subunit beta isoform (Homo sapiens, UniProt P42338); assay: Inhibition of PI3Kbeta (unknown origin) using PIP2 as substrate preincubated for 15 mins followed by substrate addition measured after 60 mins in presence of biotin-labeled PIP3 by HTRF assay
Phosphatidylinositol 4,5-bisphosphate 3-kinase catalytic subunit beta isoform, sequence (P42338 whole entry, the tested form may be a part, canonical isoform): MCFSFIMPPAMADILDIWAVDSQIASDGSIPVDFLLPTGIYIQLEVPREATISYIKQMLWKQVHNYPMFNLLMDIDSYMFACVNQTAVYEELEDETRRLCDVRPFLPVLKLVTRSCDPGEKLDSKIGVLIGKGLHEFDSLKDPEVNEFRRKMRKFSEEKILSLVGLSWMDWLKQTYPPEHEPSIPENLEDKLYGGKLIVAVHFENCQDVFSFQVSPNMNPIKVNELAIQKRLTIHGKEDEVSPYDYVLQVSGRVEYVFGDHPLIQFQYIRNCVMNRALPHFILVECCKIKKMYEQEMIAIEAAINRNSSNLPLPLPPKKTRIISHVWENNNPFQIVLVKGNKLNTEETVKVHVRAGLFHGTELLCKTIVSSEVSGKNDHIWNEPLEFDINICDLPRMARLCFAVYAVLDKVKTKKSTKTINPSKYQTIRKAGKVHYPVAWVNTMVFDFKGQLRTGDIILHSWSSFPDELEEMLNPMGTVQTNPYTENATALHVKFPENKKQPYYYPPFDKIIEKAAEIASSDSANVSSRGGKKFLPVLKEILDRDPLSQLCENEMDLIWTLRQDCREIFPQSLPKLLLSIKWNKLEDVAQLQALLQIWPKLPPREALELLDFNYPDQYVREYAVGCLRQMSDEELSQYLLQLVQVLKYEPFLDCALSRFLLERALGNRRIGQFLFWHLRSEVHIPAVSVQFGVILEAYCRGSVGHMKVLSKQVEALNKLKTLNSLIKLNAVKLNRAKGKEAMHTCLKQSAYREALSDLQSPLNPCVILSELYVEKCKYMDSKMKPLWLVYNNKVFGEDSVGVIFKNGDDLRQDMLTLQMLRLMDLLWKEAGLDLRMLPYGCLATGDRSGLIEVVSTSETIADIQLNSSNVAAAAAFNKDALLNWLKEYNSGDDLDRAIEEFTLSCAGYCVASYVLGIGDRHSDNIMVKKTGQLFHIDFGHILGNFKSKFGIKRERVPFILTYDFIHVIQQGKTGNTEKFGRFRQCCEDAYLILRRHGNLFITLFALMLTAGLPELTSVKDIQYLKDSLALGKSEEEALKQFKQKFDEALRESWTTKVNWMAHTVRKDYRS
In short: (§4)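 HTRF kinase assay in 50 mM HEPES pH 7.0, 150 mM NaCl, 10 mM MgCl₂, 1 mM DTT. Enzyme preincubated 15 min with 4-fold serially diluted compound. […] Quenched after 60 min with EDTA plus GRP-1 PH domain/streptavidin-APC/Eu-antiGST detection, then equilibrated 60 min in the dark. Data normalized to no-compound and no-enzyme controls. IC50 from four-parameter fit.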

[18] = Lipophilicity, log D of compound at pH 7.4 by chromatographic method; assay type: physicochemical; settings: buffer
[19] = molecular target: Phosphatidylinositol 4,5-bisphosphate 3-kinase catalytic subunit gamma isoform (Homo sapiens, UniProt P48736); assay: Inhibition of PI3Kgamma (unknown origin) using PIP2 as substrate preincubated for 15 mins followed by substrate addition measured after 60 mins in presence of biotin-labeled PIP3 by HTRF assay; in short: as §4
Phosphatidylinositol 4,5-bisphosphate 3-kinase catalytic subunit gamma isoform, sequence (P48736 whole entry, canonical isoform): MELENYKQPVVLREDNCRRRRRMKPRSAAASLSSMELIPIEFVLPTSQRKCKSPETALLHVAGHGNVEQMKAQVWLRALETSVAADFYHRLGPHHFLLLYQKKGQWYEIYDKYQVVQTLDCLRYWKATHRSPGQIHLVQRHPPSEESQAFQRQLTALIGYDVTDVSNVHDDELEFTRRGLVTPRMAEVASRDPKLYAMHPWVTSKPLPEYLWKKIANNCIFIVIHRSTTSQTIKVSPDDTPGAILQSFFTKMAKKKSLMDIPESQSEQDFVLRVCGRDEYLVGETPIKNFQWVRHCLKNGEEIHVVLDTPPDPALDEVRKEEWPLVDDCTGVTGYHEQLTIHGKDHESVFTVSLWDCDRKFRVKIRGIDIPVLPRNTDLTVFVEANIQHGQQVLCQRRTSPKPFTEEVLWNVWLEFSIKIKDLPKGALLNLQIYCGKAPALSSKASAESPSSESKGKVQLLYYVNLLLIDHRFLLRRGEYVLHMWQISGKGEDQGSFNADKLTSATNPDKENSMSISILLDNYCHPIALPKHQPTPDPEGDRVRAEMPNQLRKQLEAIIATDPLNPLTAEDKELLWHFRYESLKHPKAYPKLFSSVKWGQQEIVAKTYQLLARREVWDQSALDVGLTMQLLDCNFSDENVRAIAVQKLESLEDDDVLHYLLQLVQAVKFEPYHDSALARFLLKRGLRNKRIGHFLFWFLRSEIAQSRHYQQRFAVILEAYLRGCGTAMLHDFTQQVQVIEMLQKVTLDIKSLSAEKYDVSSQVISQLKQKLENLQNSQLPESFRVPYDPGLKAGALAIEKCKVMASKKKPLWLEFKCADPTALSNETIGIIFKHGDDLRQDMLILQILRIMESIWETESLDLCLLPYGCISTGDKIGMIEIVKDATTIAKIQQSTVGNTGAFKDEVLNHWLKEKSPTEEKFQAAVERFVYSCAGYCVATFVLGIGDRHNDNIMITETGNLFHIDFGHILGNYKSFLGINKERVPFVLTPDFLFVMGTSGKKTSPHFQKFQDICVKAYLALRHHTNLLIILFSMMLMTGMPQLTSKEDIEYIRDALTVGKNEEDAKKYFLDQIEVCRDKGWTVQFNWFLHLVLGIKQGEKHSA

[20] = molecular target: Phosphatidylinositol 4,5-bisphosphate 3-kinase catalytic subunit alpha isoform (Homo sapiens, UniProt P42336); assay: Inhibition of PI3Kalpha (unknown origin) using PIP2 as substrate preincubated for 15 mins followed by substrate addition measured after 60 mins in presence of biotin-labeled PIP3 by HTRF assay; in short: as §4
Phosphatidylinositol 4,5-bisphosphate 3-kinase catalytic subunit alpha isoform, sequence (P42336 whole entry, canonical isoform): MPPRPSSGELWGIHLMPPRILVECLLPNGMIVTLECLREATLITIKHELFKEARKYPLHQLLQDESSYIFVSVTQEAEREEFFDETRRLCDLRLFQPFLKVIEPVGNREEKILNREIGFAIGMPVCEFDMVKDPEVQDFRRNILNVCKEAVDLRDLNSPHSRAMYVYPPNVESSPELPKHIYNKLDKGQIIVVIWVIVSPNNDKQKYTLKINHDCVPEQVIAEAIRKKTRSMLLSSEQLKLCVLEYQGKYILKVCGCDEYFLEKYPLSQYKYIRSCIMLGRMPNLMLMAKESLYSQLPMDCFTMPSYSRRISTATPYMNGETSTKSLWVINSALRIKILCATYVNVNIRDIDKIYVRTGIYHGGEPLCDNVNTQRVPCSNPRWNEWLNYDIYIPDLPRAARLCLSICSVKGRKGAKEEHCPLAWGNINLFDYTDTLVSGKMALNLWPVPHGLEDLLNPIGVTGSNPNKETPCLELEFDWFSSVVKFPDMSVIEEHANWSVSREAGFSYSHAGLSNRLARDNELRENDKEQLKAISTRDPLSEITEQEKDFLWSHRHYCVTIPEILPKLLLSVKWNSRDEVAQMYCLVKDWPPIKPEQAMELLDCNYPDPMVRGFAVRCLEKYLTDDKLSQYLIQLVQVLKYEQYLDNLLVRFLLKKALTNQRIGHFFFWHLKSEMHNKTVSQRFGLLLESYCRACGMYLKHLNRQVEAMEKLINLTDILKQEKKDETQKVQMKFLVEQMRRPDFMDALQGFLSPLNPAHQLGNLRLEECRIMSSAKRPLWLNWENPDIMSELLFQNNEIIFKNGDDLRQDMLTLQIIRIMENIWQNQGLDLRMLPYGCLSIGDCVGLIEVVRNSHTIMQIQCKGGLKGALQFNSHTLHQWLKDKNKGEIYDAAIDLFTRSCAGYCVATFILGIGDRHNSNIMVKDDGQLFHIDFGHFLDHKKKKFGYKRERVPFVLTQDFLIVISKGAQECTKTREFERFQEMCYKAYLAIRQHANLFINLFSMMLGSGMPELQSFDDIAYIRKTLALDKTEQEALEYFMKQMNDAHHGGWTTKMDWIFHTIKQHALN

[21] = Cmax in Sprague-Dawley rat at 3 mg/kg, po measured up to 7 hrs by LC-MS/MS analysis; assay type: ADME, organism-based; parameters: dose 3 mg/kg, route oral; settings: in vivo
[22] = Clearance in Sprague-Dawley rat at 1 mg/kg, iv measured up to 7 hrs by LC-MS/MS analysis; assay type: ADME, organism-based; settings: in vivo; in short: as §2

Albumin, sequence (P02768 whole entry): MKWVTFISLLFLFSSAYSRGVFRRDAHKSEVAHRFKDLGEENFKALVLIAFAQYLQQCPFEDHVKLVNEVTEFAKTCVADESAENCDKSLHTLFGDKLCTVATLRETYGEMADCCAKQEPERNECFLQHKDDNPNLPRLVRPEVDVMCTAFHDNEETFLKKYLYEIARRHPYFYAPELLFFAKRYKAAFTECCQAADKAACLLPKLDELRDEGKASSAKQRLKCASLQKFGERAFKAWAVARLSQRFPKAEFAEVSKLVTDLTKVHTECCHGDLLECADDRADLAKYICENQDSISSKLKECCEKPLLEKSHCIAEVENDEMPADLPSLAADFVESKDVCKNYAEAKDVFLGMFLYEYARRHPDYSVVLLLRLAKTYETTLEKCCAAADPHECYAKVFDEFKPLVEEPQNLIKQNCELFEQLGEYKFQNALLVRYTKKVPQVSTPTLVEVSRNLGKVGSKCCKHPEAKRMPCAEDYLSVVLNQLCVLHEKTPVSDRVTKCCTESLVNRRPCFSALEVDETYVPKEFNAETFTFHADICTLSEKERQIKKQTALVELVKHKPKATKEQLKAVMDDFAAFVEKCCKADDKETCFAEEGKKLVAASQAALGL

Row | Compound | fraction unbound [1] | Ratio IC50 [2] | half-life [3] | CLH [6] | Vd [8] | Ratio IC50 [9] | CLH [10] | solubility kinetic at 1 h [11] | Ratio IC50 [13] | IC50 [14] | CLH [15] | chromatographic logD [18] | further results
1 | COc1ncc(-c2cc3c(c(-c4nnc(C)o4)c2)COC3)cc1NS(C)(=O)=O | 0.1 | 13 | 0.9 h | < 0.5 mL/min/g | 0.5 L/kg | 5 | < 0.5 mL/min/g | 195 µg/mL (≈ 485 µM) | 5 | 20 nM | 1 mL/min/g | – | F [4]: 56%; Ratio IC50 [5]: > 10; AUC ([7]; 7 h): 1370 ng·h/mL; IC50 [12]: 200 nM
2 | COc1ncc(-c2cc(NC(=O)c3csc(C)n3)c3cn[nH]c3c2)cc1NS(C)(=O)=O | – | 63 | – | – | – | 63 | – | – | 16 | – | – | – | –
3 | COc1ncc(-c2cc3c(c(NC(=O)c4cccc(C)n4)c2)COC3)cc1NS(C)(=O)=O | 0.07 | 126 | 3.4 h | 1.2 mL/min/g | 1.6 L/kg | 50 | < 0.5 mL/min/g | 50 µg/mL (≈ 110 µM) | 25 | 5.01 nM | 1.4 mL/min/g | – | F [4]: 1.5%; Ratio IC50 [5]: > 10; AUCt [16]: 42 ng·h/mL; IC50 [12]: 200 nM
4 | COc1ncc(-c2ccc3c(c2)COC3)cc1NS(C)(=O)=O | – | 2.5 | – | – | – | 5 | – | 92 µg/mL (≈ 287 µM) | 4 | 794 nM | – | 3.5 | IC50 [17]: 2000 nM; IC50 [19]: 3160 nM; IC50 [20]: 3980 nM
5 | COc1ncc(-c2cc3c(c(-c4ccccn4)c2)COC3)cc1NS(C)(=O)=O | – | 20 | – | – | – | 10 | – | – | 6 | 63.1 nM | – | – | –
6 | COc1ncc(-c2cc3c(c(NC(=O)c4csc(C)n4)c2)COC3)cc1NS(C)(=O)=O | – | 63 | – | – | – | 50 | – | – | 25 | 7.94 nM | – | – | –
7 | COc1ncc(-c2cc(-c3ncc(CN4C[C@@H](C)O[C@@H](C)C4)o3)c3cn[nH]c3c2)cc1NS(C)(=O)=O | 0.1 | – | 2.6 h | 1.9 mL/min/g | 3.5 L/kg | – | 3.2 mL/min/g | 182 µg/mL (≈ 355 µM) | – | – | 5.9 mL/min/g | 3.3 | bioavailability ([4]; Sprague-Dawley): < 2%; Cmax [21]: < 2 ng/mL; clearance [22]: 50 mL/min/kg; AUC(0-inf) ([7]; Sprague-Dawley): < 24 ng·h/mL
8 | COc1ncc(-c2ccc3cn[nH]c3c2)cc1NS(C)(=O)=O | – | – | – | – | – | – | – | 31 µg/mL (≈ 97.4 µM) | – | – | – | 2.6 | IC50 [17]: 7940 nM; IC50 [19]: 2510 nM; IC50 [20]: 7940 nM
9 | COc1ncc(-c2cc3c(c(NC(C)=O)c2)COC3)cc1NS(C)(=O)=O | – | 13 | – | – | – | 4 | – | – | 13 | 398 nM | – | – | –
